From ChEMBL document CHEMBL1129059, “Antitumor properties of some 2-[(dimethylamino)methyl]phenylgold(III) complexes” (J Med Chem, 1996)
Several values for one entry are separate records, joined by “and”; a condition that tells them apart may be missing. Identical values can stand only once.

Key:
[1] = test system: Mus musculus; experiment: Compound was evaluated for antitumor activity (RTV) in HT1376 carcinoma Xenograft, at a dosage 6.25 mg/kg on day 14; format: functional, organism-based; parameters: dose 6.25 mg/kg
Procedure, shortened: (§1)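 HT1376 tumor fragments implanted subcutaneously in nude mice flanks; mice with established palpable tumors randomized into groups of 6 (controls 10). Compounds given intraperitoneally as suspensions in 0.5% carboxymethylcellulose in 0.9% saline, on days 0, 7, 14 and 21. Tumor dimensions on days 0, 7, 14, 21, 28. RTV = 100(mean tumor volume at assessment)/(mean start volume).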

[2] = test system: Mus musculus; experiment: Compound was evaluated for antitumor activity (RTV) in HT1376 carcinoma Xenograft, at a dosage 6.25 mg/kg on day 21; format: functional, organism-based; parameters: dose 6.25 mg/kg; procedure, shortened: as §1
[3] = test system: Mus musculus; experiment: Compound was evaluated for antitumor activity (T/C) in HT1376 carcinoma Xenograft, at a dosage 12.5 mg/kg on day 7; format: functional, organism-based; parameters: dose 12.5 mg/kg
Procedure, shortened: (§2)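 Subcutaneous HT1376 xenografts in nude mice, 6 per treated group and 10 controls. Intraperitoneal dosing as suspensions in 0.5% carboxymethylcellulose/0.9% saline on days 0, 7, 14, 21; tumors measured weekly to day 28. T/C = RTV of treated group / RTV of untreated control group; significance by t-test at the 5% level.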

[4] = test system: Mus musculus; experiment: Compound was evaluated for antitumor activity (T/C) in PNX/109/TC carcinoma Xenograft, at a dosage 10 mg/kg on day 14; format: functional, organism-based; parameters: dose 10 mg/kg
Procedure, shortened: (§3)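 PNX/109/TC (CH1) ovarian tumor fragments implanted subcutaneously in the flanks of nude mice. Once tumors were palpable, mice were randomized into 6 per treated group and 10 controls. Dosing was ip in arachis oil on days 0, 7, 14 and 21, at the MTD and two 2-fold dilutions, with tumor dimensions taken on days 0, 7, 14, 21 and 28. T/C is treated RTV over control RTV, with RTV relative to start volume.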

[5] = test system: Mus musculus; experiment: Compound was evaluated for antitumor activity (RTV) in HT1376 carcinoma Xenograft, at a dosage 25 mg/kg on day 14; format: functional, organism-based; parameters: dose 25 mg/kg; procedure, shortened: as §1
[6] = test system: Mus musculus; experiment: Compound was evaluated for antitumor activity (RTV) in HT1376 carcinoma Xenograft, at a dosage 25 mg/kg on day 7; format: functional, organism-based; parameters: dose 25 mg/kg; procedure, shortened: as §1
[7] = test system: Mus musculus; experiment: Compound was evaluated for antitumor activity (T/C) in HT1376 carcinoma Xenograft, at a dosage 25 mg/kg on day 21; format: functional, organism-based; parameters: dose 25 mg/kg; procedure, shortened: as §2
[8] = test system: Mus musculus; experiment: Compound was evaluated for antitumor activity (T/C) in HT1376 carcinoma Xenograft, at a dosage 25 mg/kg on day 7; format: functional, organism-based; parameters: dose 25 mg/kg
Procedure, shortened: (§4)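 Nude mice carrying subcutaneous flank HT1376 fragments; treatment began once tumors were established and palpable, randomized into groups of 6 treated and 10 control mice. Dosing was ip as a suspension in 0.5% carboxymethylcellulose in 0.9% saline on days 0, 7, 14 and 21, at the MTD and two 2-fold dilutions. Tumors were measured on days 0-28. RTV = 100(mean volume at assessment)/(mean start volume); T/C = treated RTV/control RTV.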

[9] = test system: Mus musculus; experiment: Compound was evaluated for antitumor activity (T/C) in HT1376 carcinoma Xenograft, at a dosage 6.25 mg/kg on day 14; format: functional, organism-based; parameters: dose 6.25 mg/kg; procedure, shortened: as §4
[10] = test system: Mus musculus; experiment: Compound was evaluated for antitumor activity (T/C) in HT1376 carcinoma Xenograft, at a dosage 6.25 mg/kg on day 21; format: functional, organism-based; parameters: dose 6.25 mg/kg; procedure, shortened: as §4
[11] = test system: Mus musculus; experiment: Compound was evaluated for antitumor activity (T/C) in HT1376 carcinoma Xenograft, at a dosage 6.25 mg/kg on day 7; format: functional, organism-based; parameters: dose 6.25 mg/kg; procedure, shortened: as §4
[12] = test system: Mus musculus; experiment: Compound was evaluated for antitumor activity (T/C) in HT1376 carcinoma Xenograft, at a dosage 12.5 mg/kg on day 14; format: functional, organism-based; parameters: dose 12.5 mg/kg; procedure, shortened: as §2
[13] = test system: Mus musculus; experiment: Compound was evaluated for antitumor activity (T/C) in HT1376 carcinoma Xenograft, at a dosage 12.5 mg/kg on day 21; format: functional, organism-based; parameters: dose 12.5 mg/kg; procedure, shortened: as §2
[14] = test system: Mus musculus; experiment: Compound was evaluated for antitumor activity (T/C) in HT1376 carcinoma Xenograft, at a dosage 12.5 mg/kg on day 28; format: functional, organism-based; parameters: dose 12.5 mg/kg; procedure, shortened: as §2
[15] = test system: Mus musculus; experiment: Compound was evaluated for antitumor activity (T/C) in PNX/109/TC carcinoma Xenograft, at a dosage 20 mg/kg on day 14; format: functional, organism-based; parameters: dose 20 mg/kg; procedure, shortened: as §3
[16] = test system: Mus musculus; experiment: Compound was evaluated for antitumor activity (T/C) in PNX/109/TC carcinoma Xenograft, at a dosage 20 mg/kg on day 7; format: functional, organism-based; parameters: dose 20 mg/kg; procedure, shortened: as §3
[17] = test system: Mus musculus; experiment: Compound was evaluated for antitumor activity (T/C) in PNX/109/TC carcinoma Xenograft, at a dosage 5 mg/kg on day 14; format: functional, organism-based; parameters: dose 5 mg/kg; procedure, shortened: as §3
[18] = test system: Mus musculus; experiment: Compound was evaluated for antitumor activity (T/C) in PNX/109/TC carcinoma Xenograft, at a dosage 5 mg/kg on day 28; format: functional, organism-based; parameters: dose 5 mg/kg; procedure, shortened: as §3
[19] = test system: Mus musculus; experiment: Compound was evaluated for antitumor activity (RTV) in HT1376 carcinoma Xenograft, at a dosage 12.5 mg/kg on day 14; format: functional, organism-based; parameters: dose 12.5 mg/kg; procedure, shortened: as §1
[20] = test system: Mus musculus; experiment: Compound was evaluated for antitumor activity (RTV) in HT1376 carcinoma Xenograft, at a dosage 12.5 mg/kg on day 21; format: functional, organism-based; parameters: dose 12.5 mg/kg; procedure, shortened: as §1
[21] = test system: Mus musculus; experiment: Compound was evaluated for antitumor activity (RTV) in HT1376 carcinoma Xenograft, at a dosage 12.5 mg/kg on day 28; format: functional, organism-based; parameters: dose 12.5 mg/kg; procedure, shortened: as §1
[22] = test system: Mus musculus; experiment: Compound was evaluated for antitumor activity (RTV) in PNX/109/TC carcinoma Xenograft, at a dosage 10 mg/kg on day 21; format: functional, organism-based; parameters: dose 10 mg/kg
Procedure, shortened: (§5)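 PXN/109/TC (CH1) ovarian tumor fragments implanted subcutaneously in nude mice flanks; established palpable tumors, groups of 6 (controls 10). Dosed intraperitoneally as suspension in arachis oil on days 0, 7, 14, 21. Tumors measured days 0, 7, 14, 21, 28. RTV = 100(mean tumor volume at assessment)/(mean start volume).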

[23] = test system: Mus musculus; experiment: Compound was evaluated for antitumor activity (RTV) in PNX/109/TC carcinoma Xenograft, at a dosage 10 mg/kg on day 28; format: functional, organism-based; parameters: dose 10 mg/kg; procedure, shortened: as §5
[24] = test system: Mus musculus; experiment: Compound was evaluated for antitumor activity (RTV) in PNX/109/TC carcinoma Xenograft, at a dosage 20 mg/kg on day 14; format: functional, organism-based; parameters: dose 20 mg/kg; procedure, shortened: as §5
[25] = test system: Mus musculus; experiment: Compound was evaluated for antitumor activity (RTV) in PNX/109/TC carcinoma Xenograft, at a dosage 20 mg/kg on day 28; format: functional, organism-based; parameters: dose 20 mg/kg; procedure, shortened: as §5
[26] = test system: Mus musculus; experiment: Compound was evaluated for antitumor activity (RTV) in PNX/109/TC carcinoma Xenograft, at a dosage 20 mg/kg on day 7; format: functional, organism-based; parameters: dose 20 mg/kg; procedure, shortened: as §5
[27] = test system: Mus musculus; experiment: Compound was evaluated for antitumor activity (RTV) in PNX/109/TC carcinoma Xenograft, at a dosage 5 mg/kg on day 28; format: functional, organism-based; parameters: dose 5 mg/kg; procedure, shortened: as §5
[28] = test system: Mus musculus; experiment: Compound was evaluated for antitumor activity (RTV) in PNX/109/TC carcinoma Xenograft, at a dosage 5 mg/kg fon day 7; format: functional, organism-based; parameters: dose 5 mg/kg; procedure, shortened: as §5
[29] = test system: Mus musculus; experiment: Compound was evaluated for antitumor activity (RTV) in PNX/109/TC carcinoma Xenograft, at a dosage 5 mg/kg on day 21; format: functional, organism-based; parameters: dose 5 mg/kg; procedure, shortened: as §5
[30] = Range is evaluated. (Highest IC50/Lowest IC50); format: functional
[31] = test system: Mus musculus; experiment: Compound was evaluated for antitumor activity (RTV) in HT1376 carcinoma Xenograft, at a dosage 6.25 mg/kg on day 7.; format: functional, organism-based; parameters: dose 6.25 mg/kg; procedure, shortened: as §1
[32] = test system: Mus musculus; experiment: Compound was evaluated for antitumor activity (T/C) in PNX/109/TC carcinoma Xenograft, at a dosage 10 mg/kg on day 28; format: functional, organism-based; parameters: dose 10 mg/kg; procedure, shortened: as §3
[33] = test system: Mus musculus; experiment: Compound was evaluated for antitumor activity (RTV) in PNX/109/TC carcinoma Xenograft, at a dosage 5 mg/kg on day 14; format: functional, organism-based; parameters: dose 5 mg/kg; procedure, shortened: as §5

Substance: Acetato[2-(dimethylamino)methyl]phenyl-C,N]gold-(III)
- RTV [1]: 724
- RTV [2]: 953
- T/C [3]: 0.77
- T/C [4]: 0.9
- RTV [5]: 454
- RTV [6]: 258
- T/C [7]: 0.76
- T/C [8]: 0.93
- T/C [9]: 1.43
- T/C [10]: 1.07
- T/C [11]: 1.37
- T/C [12]: 0.98
- T/C [13]: 0.77
- T/C [14]: 0.75
- T/C [15]: 0.57
- T/C [16]: 0.74
- T/C [17]: 0.8
- T/C [18]: 1.08
- RTV [19]: 498
- RTV [20]: 682
- RTV [21]: 1080
- RTV [22]: 515
- RTV [23]: 833
- RTV [24]: 200
- RTV [25]: 481
- RTV [26]: 173
- RTV [27]: 673
- RTV [28]: 160
- RTV [29]: 423
- Range [30]: 21.6 and 31
- RTV [31]: 379
- T/C [32]: 1.34
- RTV [33]: 282
